The nature of data set [1]: Metabolic stability in rat liver microsomes after 10 mins. Format: ADME, Microsome. Conditions: read-out: Stability; call rule not given here.
Data set [2] in a line: Metabolic stability in human liver microsomes after 10 mins. Conditions: read-out: Stability. In kind it is ADME, Microsome.
The nature of data set [3]: (§1) Permeability across monolayer of human Caco-2 cell. Format: ADME, cell-based. Conditions: read-out: permeability.
The next data set concerns Caco-2. The description is as §1. In kind it is ADME, cell-based.
The subject of data set [4] is Human immunodeficiency virus 1. Description: Antiviral activity against HIV1 infected HeLa67 after 3 days by luciferase reporter assay. Conditions: Human immunodeficiency virus 1, HeLa67, 72 h. In kind it is functional, organism-based.
The nature of data set [5]: Cytotoxicity against human HeLa67 cell after 3 days by XTT assay. The conditions noted are these: HeLa67 cells. Format: cell-based. In a few lines:
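HeLa67 cells exposed to test compounds in parallel with the antiviral assay; XTT read-out 3 days after compound addition, giving CC50.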

Structures are written as SMILES.

With `CCCCCC1CN(C(=O)C(=O)c2c[nH]c3cccc(F)c23)CCN1C(=O)c1ccccc1` (stereo not drawn), the results for the remaining at 10 min in data set [1] and in data set [2] were 3% and 45%, respectively. The Papp in data set [3] was determined as 6.9 ×10⁻⁶ cm/s.
Turning to `COc1cccc2[nH]cc(C(=O)C(=O)N3CCN(C(=O)c4ccccc4)CC3C)c12` (stereo not drawn), the remaining at 10 min in data set [1] worked out at 72%; in data set [2], 84%. Also, the permeability entry in the data set with Caco-2 was “Not Active”.
With `CCCC1CN(C(=O)c2ccccc2)CCN1C(=O)C(=O)c1c[nH]c2cccc(F)c12` (stereo not drawn), the remaining at 10 min in data set [1] was 11%; in data set [2] it was 52%. Also, the Papp in data set [3] was determined as 17.2 ×10⁻⁶ cm/s.
For `CC(C)C1CN(C(=O)C(=O)c2c[nH]c3cccc(F)c23)CCN1C(=O)c1ccccc1` (stereo not drawn), in that order: 39%, 63% and 16.1 ×10⁻⁶ cm/s.
On to `C[C@@H]1CN(C(=O)c2ccccc2)CCN1C(=O)C(=O)c1c[nH]c2cccc(F)c12`, for which the remaining at 10 min in data set [1] turned out to be 2%; in data set [2], 74%. The Papp in data set [3] was 5.4 ×10⁻⁶ cm/s.
For the compound `C[C@@H]1CN(C(=O)c2ccccc2)C[C@H](C)N1C(=O)C(=O)c1c[nH]c2cccc(F)c12`, the remaining at 10 min was 2% in data set [1] and 55% in data set [2]. Besides, the Papp in data set [3] is under 1.5 ×10⁻⁶ cm/s.
Regarding `CCCCCC1CN(C(=O)c2ccccc2)CCN1C(=O)C(=O)c1c[nH]c2cccc(F)c12` (stereo not drawn), the remaining at 10 min in data set [1] amounted to 0%; in data set [2], 29%. Besides, the Papp in data set [3] stood at 15.4 ×10⁻⁶ cm/s.
For `CC(C)C1CN(C(=O)c2ccccc2)CCN1C(=O)C(=O)c1c[nH]c2cccc(F)c12` (stereo not drawn), in that order: 31%, 59% and 16.5 ×10⁻⁶ cm/s.
In turn, `O=C(NCCCNC(=O)c1ccccc1)C(=O)c1c[nH]c2cccc(F)c12` yielded an EC50 in data set [4] of over 50 µM. The compound also yielded a CC50 at 72 h in data set [5] of over 300 µM.
In data set [4], `CN(CCN(C)C(=O)c1ccccc1)C(=O)C(=O)c1c[nH]c2cccc(F)c12` gave a half-maximal effective concentration (EC50) of over 50 µM. Also, the CC50 at 72 h in data set [5] is over 300 µM.
For `O=C(N[C@H]1CCCC[C@H]1NC(=O)c1ccccc1)C(=O)c1c[nH]c2cccc(F)c12` (relative stereo) the same measures were 30.5 µM and 65 µM.
For `O=C(C(=O)N1CCCN(C(=O)c2ccccc2)CC1)c1c[nH]c2cccc(F)c12`, in that order: over 50 µM and over 300 µM.
Consider `O=C(C(=O)N1CCN(C(=O)c2ccccc2)CC1)c1c[nH]c2cccc(F)c12`, for which the remaining at 10 min in data set [1] is 51%; in data set [2], 98%. The Papp in data set [3] stood at 4.7 ×10⁻⁶ cm/s.
In the case of `C[C@@H]1CN(C(=O)C(=O)c2c[nH]c3cccc(F)c23)C[C@H](C)N1C(=O)c1ccccc1`, the values for the remaining at 10 min in data set [1] and in data set [2] were 16% and 69%, respectively. The Papp in data set [3] came to 7.3 ×10⁻⁶ cm/s.
Regarding `COc1cccc2[nH]cc(C(=O)C(=O)N3CCN(C(=O)c4ccccc4)C[C@@H]3C)c12`, the remaining at 10 min in data set [1] was determined as 75%; in data set [2] it was 98%. The permeability entry in the data set with Caco-2 is on record as “Not Active”.
Turning to `CC(C)CC1CN(C(=O)c2ccccc2)CCN1C(=O)C(=O)c1c[nH]c2cccc(F)c12` (stereo not drawn), the remaining at 10 min stood at 7% in data set [1] and 38% in data set [2]. Further, the Papp in data set [3] came to 17.1 ×10⁻⁶ cm/s.
For `CC1CN(C(=O)C(=O)c2c[nH]c3cccc(F)c23)CCN1C(=O)c1ccccc1` (stereo not drawn) the same measures were 32%, 100% and 3.6 ×10⁻⁶ cm/s.
For the compound `CCC1CN(C(=O)C(=O)c2c[nH]c3cccc(F)c23)CCN1C(=O)c1ccccc1` (stereo not drawn), the remaining at 10 min is 25% in data set [1] and 63% in data set [2]. The Papp in data set [3] turned out to be 17.1 ×10⁻⁶ cm/s.
For `COc1cccc2[nH]cc(C(=O)C(=O)N3CCN(C(=O)c4ccccc4)C[C@H]3C)c12`, in that order: 56%, 84% and 4.6 ×10⁻⁶ cm/s.
As to `COc1cccc2[nH]cc(C(=O)C(=O)N3CCN(C(=O)c4ccccc4)CC3)c12`, the remaining at 10 min was found to be 88% in data set [1] and 100% in data set [2]. Besides, the Papp in data set [3] was 4.3 ×10⁻⁶ cm/s.
For `CCCC1CN(C(=O)C(=O)c2c[nH]c3cccc(F)c23)CCN1C(=O)c1ccccc1` (stereo not drawn) the same measures were 25%, 50% and 15.4 ×10⁻⁶ cm/s.
For `CC(C)(C)C1CN(C(=O)c2ccccc2)CCN1C(=O)C(=O)c1c[nH]c2cccc(F)c12` (stereo not drawn) the same measures were 49%, 68% and 17 ×10⁻⁶ cm/s.
`O=C(C(=O)N1CC2CC1CN2C(=O)c1ccccc1)c1c[nH]c2cccc(F)c12` (stereo not drawn): the EC50 in data set [4] is over 50 µM. The CC50 at 72 h in data set [5] was over 300 µM.
With `CC1CN(C(=O)c2ccccc2)CCN1C(=O)C(=O)c1c[nH]c2cccc(F)c12` (stereo not drawn), the remaining at 10 min is 12% in data set [1] and 82% in data set [2]. For the same compound, the Papp in data set [3] came to 7.2 ×10⁻⁶ cm/s.
For the compound `C[C@@H]1CN(C(=O)c2ccccc2)[C@@H](C)CN1C(=O)C(=O)c1c[nH]c2cccc(F)c12`, the remaining at 10 min in data set [1] was 0%; in data set [2] it was 43%. Also, in data set [3], the Papp worked out at 5 ×10⁻⁶ cm/s.
For `C[C@@H]1CN(C(=O)c2ccccc2)[C@H](C)CN1C(=O)C(=O)c1c[nH]c2cccc(F)c12` (relative stereo), in that order: 59%, 76% and 9.6 ×10⁻⁶ cm/s.
For `CC(C)CC1CN(C(=O)C(=O)c2c[nH]c3cccc(F)c23)CCN1C(=O)c1ccccc1` (stereo not drawn), in that order: 13%, 35% and 19 ×10⁻⁶ cm/s.
For `CC(C)(C)C1CN(C(=O)C(=O)c2c[nH]c3cccc(F)c23)CCN1C(=O)c1ccccc1` (stereo not drawn) the same measures were 44%, 58% and 19 ×10⁻⁶ cm/s.
In data set [4], `O=C(N[C@H]1CCCC[C@@H]1NC(=O)c1ccccc1)C(=O)c1c[nH]c2cccc(F)c12` (relative stereo) came in with a concentration for a half-maximal effect (EC50) of over 50 µM. In addition, in data set [5], the CC50 at 72 h is over 300 µM.
The compound `O=C(NCCNC(=O)c1ccccc1)C(=O)c1c[nH]c2cccc(F)c12` registered an EC50 in data set [4] of over 50 µM. Also, the CC50 at 72 h in data set [5] was over 300 µM.
Compound `CN(CCCN(C)C(=O)c1ccccc1)C(=O)C(=O)c1c[nH]c2cccc(F)c12` showed an EC50 in data set [4] of over 50 µM. Also, the CC50 at 72 h in data set [5] is over 300 µM.
For `O=C(NC1CCCC(NC(=O)c2ccccc2)C1)C(=O)c1c[nH]c2cccc(F)c12` (stereo not drawn) the same measures were over 50 µM and over 300 µM.
`C[C@H]1CN(C(=O)c2ccccc2)CCN1C(=O)C(=O)c1c[nH]c2cccc(F)c12`: the remaining at 10 min in data set [1] turned out to be 32%; in data set [2], 85%. Moreover, in data set [3], the Papp worked out at 8.8 ×10⁻⁶ cm/s.
For the compound `CCC1CN(C(=O)c2ccccc2)CCN1C(=O)C(=O)c1c[nH]c2cccc(F)c12` (stereo not drawn), the remaining at 10 min in data set [1] was determined as 8%; in data set [2], 55%. Besides, the Papp in data set [3] turned out to be 15 ×10⁻⁶ cm/s.

The values above are taken from ChEMBL document CHEMBL1155364, “Inhibitors of HIV-1 attachment. Part 4: A study of the effect of piperazine substitution patterns on antiviral potency in the context of indole-based derivatives” (Bioorg Med Chem Lett, 2009).
